Screens as filed in PubChem BioAssay.
This excerpt belongs to a sample that is enriched for hits.
UPR XBP1 act: adaptive UPR (XBP1) activation. 330,000 tested, 0.33% active. CHO-XBP1 luciferase reporter, IRE1-XBP1 UPR activation, luminescence; percent of tunicamycin response, DMSO as zero. activation, % at 20 µM;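 active = versus positive control, 20 µM dose yields 30% or more activation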
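incubation = overnight seeding at 37 °C, 6 h compound treatment at 37 °C | assay system = CHO-XBP1 cells stably carrying IRE1-XBP1-driven luciferase reporter | input = 1000 cells per well | detection = luciferase luminescence | dosing = single point, 20 µM final compound, 1% DMSO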
CHOP inhibitor: blocks CHOP induction under ER stress; CHO-K1 CHOP-promoter luciferase, tunicamycin-induced, 15-18 h; inhibition, % at 10 µM; 220,000 tested, 3.8% active;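 active = compounds that reduced the stress-induced luciferase reporter signal by more than about 70% of percent inhibition, limit read from the data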
FXN GAA850 act: frataxin GAA850 promoter activation. AID 540364. activation, % at 6 µM. HEK293 lucGAA850 FXN promoter luciferase reporter, 24 h; percent of 10 µM SAHA response. 360,000 tested, 0.56% active;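 active = activation above the average of all compounds screened plus 3 SD, cutoff fixed separately per campaign, cut at about 7.5% in these data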
UPR CHOP act: apoptotic UPR (CHOP) activation; CHO-CHOP luciferase reporter, luminescence; percent of tunicamycin response over DMSO baseline; activation, % at 10 µM; 330,000 tested, 0.34% active;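 active = at 10 µM dose, activation of 40% or more, normalized to positive control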
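System: CHO-CHOP luciferase reporter cell line; amount: 500 cells/well; buffer or medium: F12 medium containing 10% fetal bovine serum; incubation: 6 h compound exposure at 37 °C after overnight seeding; measured by: luciferase luminescence after 10 min with Steady-Glo reagent; evaluation: % reporter activation, DMSO baseline versus tunicamycin full activation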
Hits are given with their value; . = inactive; / = no result shown.

SMILES	UPR XBP1 act	CHOP inhibitor	FXN GAA850 act	UPR CHOP act
COc1cc(C(O)c2nc(-c3ccc(C)c(C)c3)cs2)ccc1F (centres undefined)	/	/	.	/
Cc1cccc(Nc2nc(NCc3ccco3)nc(N)c2[N+](=O)[O-])c1	.	.	.	.
Cc1cccc([C@@H]2[C@@H]3C(=O)N(Cc4ccccc4)C(=O)[C@@H]3[C@]3(CC(C)C)C(=O)N(c4cccc(Br)c4)C(=O)N23)c1	.	/	.	.
Cc1nc2ccc(NC(=O)CCS(=O)(=O)c3ccccc3)cc2s1	.	.	.	.
COc1ccc(OC)c(-c2cc(C3CCN(c4cc(Cl)nc(N)n4)CC3)[nH]n2)c1	.	73	.	.
CC1(C)N=C(SCC(=O)Nc2ccc(Cl)cc2)C(c2ccc(Cl)cc2)=N1	.	72.5	.	.
CCNc1oc(-c2cccc3ccccc23)nc1C#N	.	.	.	.
Cc1ccc2nc(-c3ccc(NC(=O)CCS(=O)(=O)c4ccccc4)cc3)sc2c1	.	81.5	.	.
CC1ON=C(c2ccc(F)cc2)NC1=O (centres undefined)	/	/	.	/
CCOC(=O)c1c(C)[nH]c(C(=O)OCC(=O)Nc2ccc(OC)c(Cl)c2)c1C	.	87	.	.
Nc1nc(Nc2cccc(F)c2)nc(NCc2ccco2)c1[N+](=O)[O-]	.	84	.	.
Cc1ccccc1-c1nc(P(=O)(c2ccccc2)c2ccccc2)c(N2CCOCC2)o1	.	.	.	.
O=C(CNC(=O)c1cccc(-n2cccc2)c1)Nc1ccccc1Br	/	/	.	/
COCc1cccc(-c2csc(C(C)(O)c3ccccc3)n2)c1 (centres undefined)	/	/	.	/
CN(C1=C(NC(=O)c2ccccc2)C(=O)c2ccccc2C1=O)C1CCS(=O)(=O)C1 (centres undefined)	.	107	.	.
Cc1ccccc1-c1noc(-c2cccs2)n1	.	90	.	.
CCOc1ccc(NC(=S)Nc2ccc(C)c([N+](=O)[O-])c2)cc1	.	70	.	.
CC(=O)C1=C(c2ccccc2)NC(=O)NC1c1ccccc1OCC(=O)Nc1ccccc1 (centres undefined)	.	72	.	.
COc1ccc(CCNc2ccc(C(CC(N)=O)NC(=O)c3ccccc3)cc2[N+](=O)[O-])cc1 (centres undefined)	.	.	.	.
COc1ccc(N=Cc2c(O)n(-c3ccc(OC)cc3)c(=O)c3ccccc23)cc1	.	72.4	.	.
Cc1ccc(-c2nnc3ccc(SCC(=O)N4CCc5ccccc54)nn23)cc1	.	85	.	.
CCC(C)(C)n1nnnc1C(c1cc2cc(C)ccc2[nH]c1=O)N1CCCC1 (centres undefined)	.	.	10.0	.
CC(C)CC(NC(=O)C(NC(=O)C(Cc1ccc(OCc2ccccc2)cc1)NC(=O)OC(C)(C)C)C(C)C)C(N)=O (centres undefined)	.	95	.	.
COc1ccc(NC(=O)CNCc2cccs2)c(OC)c1	/	/	.	/
Cc1ccc(Oc2cc(NC(=O)CCCn3nc([N+](=O)[O-])c(Cl)c3C)cc([N+](=O)[O-])c2)cc1	.	81	.	.
SMILES	UPR XBP1 act	CHOP inhibitor	FXN GAA850 act	UPR CHOP act
C[C@@H]1CN([C@@H](C)CO)C(=O)CCCn2nncc2CO[C@H]1CN(C)C(=O)c1ccncc1	/	/	.	/
Nc1nc(Cl)cc(N2CCC(c3cc(-c4ccc(Cl)cc4)n[nH]3)CC2)n1	.	.	.	.
CCOC(=O)c1[nH]c2ccc(OCC)cc2c1NC(=O)CN1CCCC(C)C1 (centres undefined)	.	.	.	.
CNC(=O)CCc1nc(-c2ccc(C(C)(C)C)cc2)no1	.	94	.	.
CCC/C=C/c1ccc(CN2C(C(C)C)C(=O)N(Cc3cn(Cc4ccco4)nn3)CCS2(=O)=O)cc1 (centres undefined)	/	/	.	/
CNc1oc(-c2ccccc2Cl)nc1P(=O)(c1ccccc1)c1ccccc1	.	80	.	.
Cc1cc(C(=O)N2CCC2(C)C(=O)NS(=O)(=O)c2cccc(Cl)c2)nn1C (centres undefined)	/	/	.	/
CCOC(=O)c1ccccc1NC(=O)COc1ccccc1	.	84	.	.
COc1cc(/C=N/N=C(\N)c2nonc2N)cc(OC)c1O	.	.	.	.
O=C(Cn1c(C2CC2)nc2ccccc2c1=O)Nc1ccc(Br)cc1	.	84	.	.
O=C(CNCCC1=CCCCC1)Nc1ccccc1N1CCCCC1	.	92	.	.
OCCNc1ncnc2c1ncn2[C@H]1CN(Cc2ccncc2)C[C@@H](CO)O1	/	/	.	/
O=C(c1cc2nc(-c3ccco3)cc(C(F)(F)F)n2n1)N1CCCc2ccccc21	.	70.8	.	.
CC1=C(C(=O)Nc2cc(-c3cccc(F)c3)[nH]n2)C2(CCCCC2)OC1=O	.	82	.	.
COc1ccc(N=Cc2c(O)ccc3ccccc23)cc1	.	79.5	.	.
OC[C@@H]1CN(Cc2ccncc2)C[C@H](n2cnc3c(NCc4ccco4)ncnc32)O1	/	/	.	/
CN(C)S(=O)(=O)c1ccc(N2CCCC2)c(C(=O)Nc2nc3ccc(F)cc3s2)c1	.	.	.	.
CC(=O)Nc1ccc(CN(C)c2c(C)nc3ccc(C(=O)N(C)Cc4ccco4)cn23)cc1	/	/	.	/
COC(=O)c1cc(=O)n(CCc2ccccc2F)c(=Nc2ccc(F)c(Cl)c2)s1	.	.	.	.
S=C(NCCC(c1ccccc1)c1ccccc1)Nc1cccc(Cl)c1	.	93.9	.	.
COc1c(F)c(F)c(C(=O)Nc2ccc(N3CCN(Cc4ccccc4)CC3)cc2)c(F)c1F	.	87.5	.	.
CCCC1NC(=O)c2cccnc2-n2c1nc1ccc(Br)cc1c2=O (centres undefined)	/	/	.	/
CC1CCC2C(C1)c1sc(=O)[nH]c1SC2(C)C (centres undefined)	.	82.6	.	.
CCOc1ccc2nc(NC(=O)CSc3nc4cccnc4n3C)sc2c1	.	77	.	.
O=c1cc(NS(=O)(=O)c2ccccc2)nc(SCc2c(Cl)cccc2Cl)[nH]1	.	79.6	.	.
SMILES	UPR XBP1 act	CHOP inhibitor	FXN GAA850 act	UPR CHOP act
CCOc1ccccc1NC(=O)C(=O)/C=C(\O)c1cc(OC)ccc1OC	.	95	.	.
CC(C)Nc1ccc(C(CC(N)=O)NC(=O)Cc2cccc3ccccc23)cc1[N+](=O)[O-] (centres undefined)	.	.	.	.
Cc1ccc2nc(-c3ccc(NC(=O)CSc4nccc(=O)[nH]4)cc3)sc2c1	.	.	.	.
O=C(Nc1nnc([C@H]2C[C@H](O)[C@@H](CO)O2)s1)C(c1ccccc1)c1ccccc1	/	/	.	/
CCc1ccc(OCCCOc2ccc(C=O)cc2)cc1	.	73	.	.
COC(=O)c1c(NC(=O)COC(=O)C2CCC2)sc(C)c1C	.	/	.	.
CCC(=O)n1nc(-c2ccccc2)nc1N	.	.	.	.
Cc1ccc(-c2nnn(CC(=O)N(Cc3cccs3)C(C(=O)NC(C)(C)C)c3ccc(C)o3)n2)o1 (centres undefined)	.	76	.	.
CC(C)(C)NC(=O)CN(C(=O)Cn1nnc(-c2ccc(Cl)cc2)n1)C1CCN(Cc2ccccc2)CC1	.	72	.	.
C[C@@H]1CN([C@@H](C)CO)C(=O)c2c(c3ccccc3n2C)-c2ccccc2CO[C@H]1CN(C)C(=O)[C@H](C)c1ccccc1	/	/	.	/
CC(Oc1ccc(Cl)cc1Cl)C(=O)Nc1ccc2oc(-c3ccncc3)nc2c1 (centres undefined)	.	74	.	.
Cc1cccc(OCC(=O)N/N=C/c2cn[nH]c2-c2ccc(Cl)c(Cl)c2)c1	.	80	.	.
CCCC(=O)N1CCC1(C)C(=O)Nc1cccc(OC(C)C)c1 (centres undefined)	/	/	.	/
CCc1c(C)nc(Nc2nc(C)c3cc(OC)ccc3n2)[nH]c1=O	.	.	.	.
CCc1nc2c(OCCc3cccc(OC)c3)cccn2c1N(C=O)Cc1ccccc1	/	/	.	/
